Results from different studies.
Compare with care: the assays were run in different laboratories.
Sample: plasma

CC(=O)O[C@H]1C(=O)[C@@]2(C)[C@H]([C@H](OC(=O)c3ccccc3)[C@]3(O)C[C@H](OC(=O)[C@H](O)[C@@H](NC(=O)c4ccccc4)c4ccccc4)C(C)=C1C3(C)C)[C@]1(OC(C)=O)CO[C@@H]1C[C@@H]2O — AUC(0-t) (human; intravenous, 60 mg/m²): 2.1 µM·h
CC1(C)CC[C@]2(NC(=O)C(C)(F)F)CC[C@]3(C)[C@H](C(=O)C=C4[C@@]5(C)C=C(C#N)C(=O)C(C)(C)[C@@H]5CC[C@]43C)[C@@H]2C1 — AUC(0-t) (human; oral, 150 mg, single dose): 1730 ng·h/mL
CC(=O)N(C)[C@H]1CCN(C(=O)c2cnc3c(c2)C[C@](C)(c2ccc(F)cc2)N3)C1 — AUC(0-t) (male human; oral, 15 mg, multiple doses, once daily): 1.88 µM·h
OC[C@H]1O[C@@H](c2cc(Cc3ccc(C4CC4)cc3)c(Cl)c3c2CCO3)[C@H](O)[C@@H](O)[C@@H]1O — AUC(0-t) (human; oral, 0.3 mg, single dose, fasted): 26.5 ng·h/mL
COc1ccc(-c2c(Nc3ccccn3)[nH]c3c(C4=CCCCC4)c(-c4ccccc4)nn3c2=O)cc1 — AUC(0-t) (human; oral, 50 mg once daily, multiple doses, steady state, patients): 33400 ng·h/mL
COc1ccc2c(c1)CN(C(=O)CCN1CCC(Cc3ccccc3)CC1)CC[S@@+]2[O-] — AUC(0-t) (male human; intravenous, 0.05 mg/kg, healthy volunteers): 241 ng·h/mL
C[C@@H](Oc1ccc(S(C)(=O)=O)cc1C(=O)N1C[C@@H]2C[C@]2(c2cc(C(F)(F)F)on2)C1)C(F)(F)F — AUC(0-t) (human; oral, 10 mg, single dose, fasted): 1.61 µM·h
C=CC(=O)NC1CCN(c2ncc3ncnc(Nc4ccc(Oc5ccc6c(c5)ncn6C)c(C)c4)c3n2)CC1 — AUC(0-t) (male human; intravenous, 100 µg, healthy volunteers): 0.00262 µM·h
CC(C)n1c(C2CCNCC2)nc2c([N+](=O)[O-])c(Br)c(Br)cc21 — AUC(0-t) (human; oral, 50 mg, patients): 451 ng·h/mL
